Test results as given in ChEMBL document CHEMBL1148568, “Synthesis and biological evaluation of 3-ethylidene-1,3-dihydro-indol-2-ones as novel checkpoint 1 inhibitors” (Bioorg Med Chem Lett, 2006).
Values belong to the compound of their own block, whether it stands above or below them.

Experiments:
[1] = molecular target: T1, Serine/threonine-protein kinase Chk1 (Homo sapiens, UniProt O14757); experiment: Inhibitory activity against Chk1
T1 sequence (O14757 whole entry): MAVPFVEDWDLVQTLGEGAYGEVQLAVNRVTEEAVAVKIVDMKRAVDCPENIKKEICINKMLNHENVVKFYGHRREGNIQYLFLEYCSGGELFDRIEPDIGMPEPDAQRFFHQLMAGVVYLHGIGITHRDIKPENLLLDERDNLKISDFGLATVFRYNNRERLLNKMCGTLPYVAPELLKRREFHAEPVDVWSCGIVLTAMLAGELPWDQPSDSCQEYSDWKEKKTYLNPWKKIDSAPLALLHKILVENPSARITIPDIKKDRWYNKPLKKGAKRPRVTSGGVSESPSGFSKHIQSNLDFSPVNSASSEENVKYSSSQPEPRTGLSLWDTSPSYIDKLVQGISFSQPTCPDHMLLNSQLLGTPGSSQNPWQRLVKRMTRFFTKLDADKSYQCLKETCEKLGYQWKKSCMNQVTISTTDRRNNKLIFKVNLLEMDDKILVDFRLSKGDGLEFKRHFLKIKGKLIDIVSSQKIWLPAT

[2] = molecular target: Proto-oncogene tyrosine-protein kinase Src (Homo sapiens, UniProt P12931); experiment: Inhibitory activity against SRC
Chain of Proto-oncogene tyrosine-protein kinase Src (P12931 2-536 limits assumed): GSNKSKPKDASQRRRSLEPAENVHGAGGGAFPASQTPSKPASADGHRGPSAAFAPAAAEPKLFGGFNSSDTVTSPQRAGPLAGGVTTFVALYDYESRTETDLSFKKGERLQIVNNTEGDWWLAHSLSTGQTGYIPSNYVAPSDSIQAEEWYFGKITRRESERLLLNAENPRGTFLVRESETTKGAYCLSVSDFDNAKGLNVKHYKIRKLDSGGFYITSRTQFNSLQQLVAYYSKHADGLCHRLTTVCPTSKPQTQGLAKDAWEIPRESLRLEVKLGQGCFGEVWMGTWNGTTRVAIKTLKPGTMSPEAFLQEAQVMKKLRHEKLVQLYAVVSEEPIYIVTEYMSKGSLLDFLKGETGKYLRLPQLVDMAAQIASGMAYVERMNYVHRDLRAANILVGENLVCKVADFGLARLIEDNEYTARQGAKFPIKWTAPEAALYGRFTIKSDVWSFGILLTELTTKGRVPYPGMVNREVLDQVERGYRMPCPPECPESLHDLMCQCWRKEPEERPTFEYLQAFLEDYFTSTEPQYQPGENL

[3] = molecular target: T2, Serine/threonine-protein kinase Sgk1 (Homo sapiens, UniProt O00141); experiment: Inhibitory activity against SGK
T2 sequence (O00141 whole entry): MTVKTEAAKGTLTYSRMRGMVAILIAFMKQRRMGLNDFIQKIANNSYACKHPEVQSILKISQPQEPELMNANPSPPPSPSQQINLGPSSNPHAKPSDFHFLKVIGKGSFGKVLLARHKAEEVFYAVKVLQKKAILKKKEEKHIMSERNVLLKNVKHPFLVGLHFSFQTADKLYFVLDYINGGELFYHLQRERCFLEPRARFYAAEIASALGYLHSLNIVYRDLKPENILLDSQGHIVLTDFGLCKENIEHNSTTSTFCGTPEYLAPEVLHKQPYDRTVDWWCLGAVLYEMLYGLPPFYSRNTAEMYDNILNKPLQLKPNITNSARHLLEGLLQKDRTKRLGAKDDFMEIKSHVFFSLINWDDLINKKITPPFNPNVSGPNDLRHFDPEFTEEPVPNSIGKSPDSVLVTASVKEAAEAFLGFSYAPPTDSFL

[4] = molecular target: Protein kinase C delta type (Homo sapiens, UniProt Q05655); experiment: Inhibitory activity against PKC delta
[5] = molecular target: Cyclin-dependent kinase 1 (Homo sapiens, UniProt P06493); experiment: Inhibitory activity against CDC2
Chain of Cyclin-dependent kinase 1 (P06493 whole entry): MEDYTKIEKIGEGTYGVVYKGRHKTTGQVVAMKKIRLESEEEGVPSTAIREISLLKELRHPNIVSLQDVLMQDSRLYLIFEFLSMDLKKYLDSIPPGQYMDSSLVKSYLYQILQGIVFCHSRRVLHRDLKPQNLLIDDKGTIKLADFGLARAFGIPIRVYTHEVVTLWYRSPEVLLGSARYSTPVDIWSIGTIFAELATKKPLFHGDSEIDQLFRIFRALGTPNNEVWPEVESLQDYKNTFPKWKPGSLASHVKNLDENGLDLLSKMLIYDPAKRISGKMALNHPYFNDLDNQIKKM

Angiopoietin-1 receptor = Angiopoietin-1 receptor (Homo sapiens, UniProt Q02763); experiment: Inhibitory activity against Tie2
Chain of Angiopoietin-1 receptor (Q02763 whole entry): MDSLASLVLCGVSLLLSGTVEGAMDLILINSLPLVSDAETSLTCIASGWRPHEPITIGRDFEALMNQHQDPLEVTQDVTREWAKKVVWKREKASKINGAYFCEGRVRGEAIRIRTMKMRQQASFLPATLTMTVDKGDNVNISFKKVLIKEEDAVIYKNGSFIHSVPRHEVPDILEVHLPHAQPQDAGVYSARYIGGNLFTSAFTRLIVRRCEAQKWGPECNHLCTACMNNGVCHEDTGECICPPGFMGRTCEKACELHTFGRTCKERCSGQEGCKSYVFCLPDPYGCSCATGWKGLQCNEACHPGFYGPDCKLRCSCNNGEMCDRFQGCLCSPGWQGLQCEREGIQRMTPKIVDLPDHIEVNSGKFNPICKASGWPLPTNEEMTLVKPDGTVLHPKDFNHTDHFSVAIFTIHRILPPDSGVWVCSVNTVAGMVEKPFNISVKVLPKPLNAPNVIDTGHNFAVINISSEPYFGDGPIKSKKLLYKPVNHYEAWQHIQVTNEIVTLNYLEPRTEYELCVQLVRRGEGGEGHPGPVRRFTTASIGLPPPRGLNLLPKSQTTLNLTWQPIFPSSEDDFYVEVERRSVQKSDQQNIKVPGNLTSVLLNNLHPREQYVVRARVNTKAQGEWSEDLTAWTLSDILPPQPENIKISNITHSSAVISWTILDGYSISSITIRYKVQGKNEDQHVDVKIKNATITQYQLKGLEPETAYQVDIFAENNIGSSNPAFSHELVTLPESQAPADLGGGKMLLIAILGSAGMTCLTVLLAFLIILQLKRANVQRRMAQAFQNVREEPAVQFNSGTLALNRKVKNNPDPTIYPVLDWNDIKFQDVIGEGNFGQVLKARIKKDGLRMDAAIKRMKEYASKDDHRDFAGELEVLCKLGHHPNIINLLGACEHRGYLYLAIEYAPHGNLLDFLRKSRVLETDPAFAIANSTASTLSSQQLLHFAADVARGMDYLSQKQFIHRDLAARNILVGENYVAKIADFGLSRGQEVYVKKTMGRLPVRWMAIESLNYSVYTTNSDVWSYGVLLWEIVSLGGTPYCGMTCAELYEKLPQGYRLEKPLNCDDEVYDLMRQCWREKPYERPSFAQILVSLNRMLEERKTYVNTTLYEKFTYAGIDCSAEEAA

[6] = molecular target: Serine/threonine-protein kinase Chk2 (Homo sapiens, UniProt O96017); experiment: Inhibitory activity against Chk2
Chain of Serine/threonine-protein kinase Chk2 (O96017 whole entry): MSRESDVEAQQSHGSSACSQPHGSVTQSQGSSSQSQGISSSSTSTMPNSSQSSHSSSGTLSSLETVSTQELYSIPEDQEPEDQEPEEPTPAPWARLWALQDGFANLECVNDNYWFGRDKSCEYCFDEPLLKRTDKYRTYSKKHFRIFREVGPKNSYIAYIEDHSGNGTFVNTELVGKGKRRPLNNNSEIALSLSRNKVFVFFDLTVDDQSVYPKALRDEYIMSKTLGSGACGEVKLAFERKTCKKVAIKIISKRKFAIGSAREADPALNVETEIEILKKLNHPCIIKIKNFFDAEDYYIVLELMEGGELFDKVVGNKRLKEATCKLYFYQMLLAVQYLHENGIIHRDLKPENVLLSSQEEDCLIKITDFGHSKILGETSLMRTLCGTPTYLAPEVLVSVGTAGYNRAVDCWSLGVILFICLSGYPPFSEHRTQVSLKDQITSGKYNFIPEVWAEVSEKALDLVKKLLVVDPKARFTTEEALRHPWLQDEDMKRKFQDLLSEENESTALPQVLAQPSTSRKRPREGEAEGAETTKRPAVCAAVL

[7] = molecular target: Epidermal growth factor receptor (Homo sapiens, UniProt P00533); experiment: Inhibitory activity against EGFR
Chain of Epidermal growth factor receptor (P00533 whole entry): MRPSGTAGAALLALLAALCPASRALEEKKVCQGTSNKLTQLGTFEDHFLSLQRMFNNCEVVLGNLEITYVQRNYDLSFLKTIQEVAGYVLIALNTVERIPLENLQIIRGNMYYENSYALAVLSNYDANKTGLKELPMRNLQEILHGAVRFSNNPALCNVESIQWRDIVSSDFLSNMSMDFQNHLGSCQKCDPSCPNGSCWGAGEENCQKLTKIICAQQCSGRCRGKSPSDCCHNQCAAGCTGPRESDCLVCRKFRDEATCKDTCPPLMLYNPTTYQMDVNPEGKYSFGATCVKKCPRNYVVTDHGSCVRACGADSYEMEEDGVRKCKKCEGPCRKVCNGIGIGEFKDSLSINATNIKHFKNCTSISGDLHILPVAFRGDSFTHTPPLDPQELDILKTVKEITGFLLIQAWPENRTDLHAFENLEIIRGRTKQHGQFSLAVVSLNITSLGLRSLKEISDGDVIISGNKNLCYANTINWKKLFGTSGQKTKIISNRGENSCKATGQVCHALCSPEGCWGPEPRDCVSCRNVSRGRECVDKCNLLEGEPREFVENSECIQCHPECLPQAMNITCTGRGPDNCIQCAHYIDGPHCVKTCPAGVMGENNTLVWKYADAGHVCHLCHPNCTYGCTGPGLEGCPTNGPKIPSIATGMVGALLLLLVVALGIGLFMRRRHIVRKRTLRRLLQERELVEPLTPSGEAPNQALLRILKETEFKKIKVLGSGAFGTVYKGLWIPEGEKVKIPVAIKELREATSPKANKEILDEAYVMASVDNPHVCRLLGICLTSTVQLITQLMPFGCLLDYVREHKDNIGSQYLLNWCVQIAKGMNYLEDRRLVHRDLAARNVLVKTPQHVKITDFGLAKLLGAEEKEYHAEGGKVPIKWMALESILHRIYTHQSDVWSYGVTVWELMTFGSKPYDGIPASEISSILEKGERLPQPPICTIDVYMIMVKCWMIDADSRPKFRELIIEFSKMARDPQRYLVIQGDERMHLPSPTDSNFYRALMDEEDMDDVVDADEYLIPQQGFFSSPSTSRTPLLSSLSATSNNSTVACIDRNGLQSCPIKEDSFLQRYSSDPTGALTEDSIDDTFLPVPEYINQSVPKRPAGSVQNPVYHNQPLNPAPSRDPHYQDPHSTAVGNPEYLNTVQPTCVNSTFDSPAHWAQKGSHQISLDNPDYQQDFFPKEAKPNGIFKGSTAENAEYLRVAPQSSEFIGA

[8] = molecular target: Protein kinase C gamma type (Homo sapiens, UniProt P05129); experiment: Inhibitory activity against PKC gamma
Casein kinase II = Casein kinase II (Homo sapiens, UniProt P19784+P67870+P68400); experiment: Inhibitory activity against CK2; assay type: protein-complex assay
[9] = molecular target: MAP kinase-activated protein kinase 2 (Homo sapiens, UniProt P49137); experiment: Inhibitory activity against MAPKAP2
Chain of MAP kinase-activated protein kinase 2 (P49137 whole entry): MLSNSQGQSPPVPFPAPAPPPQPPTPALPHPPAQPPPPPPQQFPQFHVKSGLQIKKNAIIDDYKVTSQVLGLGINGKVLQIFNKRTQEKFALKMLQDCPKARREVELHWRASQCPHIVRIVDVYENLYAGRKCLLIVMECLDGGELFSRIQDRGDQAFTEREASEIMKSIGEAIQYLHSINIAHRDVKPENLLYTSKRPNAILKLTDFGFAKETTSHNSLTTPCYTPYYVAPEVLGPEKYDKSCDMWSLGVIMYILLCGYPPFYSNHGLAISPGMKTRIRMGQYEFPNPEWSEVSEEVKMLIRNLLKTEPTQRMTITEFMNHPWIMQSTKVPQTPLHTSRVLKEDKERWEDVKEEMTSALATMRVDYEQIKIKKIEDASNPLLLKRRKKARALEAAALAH

HeLa [10] = experiment: Antiproliferative activity against human HeLa cells by MTS assay; assay type: functional, cell-based
Method in brief: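 p53-deficient human cervical cancer HeLa cells were treated with the test compound alone over varying concentrations. Proliferation was read out by MTS, and the antiproliferative EC50 was determined.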

HeLa [11] = experiment: Antiproliferative activity against human HeLa cells by MTS assay in the presence of doxorubicin; assay type: functional, cell-based

IC50 [1]: 0.092 µM
Structure (SMILES): COc1cc(-c2ccc3c(c2)NC(=O)/C3=C\c2c[nH]c3ccccc23)ccc1O

Structure (SMILES): COc1cc(-c2ccc3c(c2)NC(=O)/C3=C\c2ncc[nH]2)ccc1O
IC50 [2]: > 50 µM | IC50 [3]: 1.5 µM | IC50 [4]: > 50 µM | IC50 [5]: 0.251 µM | IC50 (Angiopoietin-1 receptor): 23.3 µM | IC50 [6]: 14.6 µM | IC50 [7]: > 50 µM | IC50 [1]: 0.018 µM | IC50 [8]: > 50 µM

IC50 [1]: > 10 µM
Structure (SMILES): O=C1Nc2cc(-c3ccc(OC(F)(F)F)cc3)ccc2/C1=C/c1cc[nH]c1

IC50 [1]: 0.047 µM
Structure (SMILES): COc1cc(-c2ccc3c(c2)NC(=O)/C3=C\c2[nH]c(C)c(CCO)c2C)ccc1O

IC50 [1]: 0.029 µM
Structure (SMILES): O=C1Nc2cc(-c3ccc(O)cc3)ccc2/C1=C/c1cc[nH]c1

IC50 [1]: 0.025 µM
Structure (SMILES): COc1cc(-c2ccc3c(c2)NC(=O)/C3=C\c2cc[nH]c2)ccc1O

IC50 [1]: 3.46 µM
Structure (SMILES): COc1cc(-c2ccc3c(c2)/C(=C/c2c[nH]c4c(C)cccc24)C(=O)N3)ccc1O

IC50 [1]: > 10 µM
Structure (SMILES): COc1cc(-c2ccc3c(c2)NC(=O)/C3=C\c2[nH]c(C)cc2-c2ccccc2)ccc1O

IC50 [1]: > 10 µM
Structure (SMILES): O=C1Nc2cc(-c3ccc(F)c(F)c3)ccc2/C1=C/c1cc[nH]c1

IC50 [1]: 2.84 µM
Structure (SMILES): COc1cc(-c2ccc3c(c2)/C(=C/c2ccc[nH]2)C(=O)N3)ccc1O

IC50 [1]: 0.075 µM
Structure (SMILES): COC(=O)CCc1c(C)[nH]c(/C=C2\C(=O)Nc3cc(-c4ccc(O)c(OC)c4)ccc32)c1C

IC50 [1]: > 50 µM
Structure (SMILES): COc1cc(-c2ccc3c(c2)NC(=O)/C3=C\c2cccc(OC)c2OC)ccc1O

IC50 [1]: 0.445 µM
Structure (SMILES): COc1cc(-c2ccc3c(c2)NC(=O)/C3=C\c2c[nH]c3nc(C#N)ccc23)ccc1O

IC50 [1]: 1.03 µM
Structure (SMILES): Nc1ccc(-c2ccc3c(c2)NC(=O)/C3=C\c2cc[nH]c2)cc1

Structure (SMILES): COc1cc(-c2ccc3c(c2)NC(=O)/C3=C\c2ccc[nH]2)ccc1O
IC50 [2]: > 50 µM | IC50 [3]: > 50 µM | IC50 (Casein kinase II): > 50 µM | IC50 [9]: > 50 µM | IC50 [4]: > 50 µM | IC50 [5]: > 50 µM | IC50 (Angiopoietin-1 receptor): > 50 µM | IC50 [6]: 21.7 µM | IC50 [7]: > 50 µM | IC50 [8]: > 50 µM

IC50 [1]: 1.31 µM
Structure (SMILES): COc1cc(-c2ccc3c(c2)NC(=O)/C3=C\c2c[nH]c3c(C)cccc23)ccc1O

IC50 [1]: > 10 µM
Structure (SMILES): COc1cc(-c2ccc3c(c2)NC(=O)/C3=C\c2cc[nH]c2)cc(OC)c1OC

IC50 [1]: 1.28 µM
Structure (SMILES): COc1cc(-c2ccc3c(c2)NC(=O)/C3=C\c2[nH]c(C)c(CN(C)C)c2C(C)C)ccc1O

IC50 [1]: 3.46 µM
Structure (SMILES): COc1cc(-c2ccc3c(c2)NC(=O)/C3=C\c2[nH]c(C)cc2C(C)C)ccc1O

IC50 [1]: > 10 µM
Structure (SMILES): Cc1ccc(-c2ccc3c(c2)NC(=O)/C3=C\c2cc[nH]c2)cc1

IC50 [1]: > 50 µM
Structure (SMILES): COc1cc(-c2ccc3c(c2)/C(=C/c2c[nH]c4ccccc24)C(=O)N3)ccc1O

IC50 [1]: > 50 µM
Structure (SMILES): COc1cc(-c2ccc3c(c2)/C(=C/c2cccc(OC)c2OC)C(=O)N3)ccc1O

IC50 [1]: 0.12 µM
Structure (SMILES): COc1cc(-c2ccc3c(c2)NC(=O)/C3=C\c2[nH]c(C)cc2C)ccc1O

IC50 [1]: 0.01 µM
Structure (SMILES): COc1cc(O)ccc1-c1ccc2c(c1)NC(=O)/C2=C\c1cc[nH]c1

IC50 [2]: 2.38 µM | IC50 [3]: > 50 µM | IC50 (Casein kinase II): 41.7 µM | IC50 [9]: > 50 µM | IC50 [5]: 0.454 µM | IC50 [6]: 22.7 µM | EC50 (HeLa [10]): 0.01 µM | EC50 (HeLa [11]): 0.18 µM | IC50 [1]: 0.004 µM
Structure (SMILES): COc1cc(-c2ccc3c(c2)NC(=O)/C3=C\c2c[nH]c3ncccc23)ccc1O

IC50 [1]: 3.97 µM
Structure (SMILES): COc1cc(-c2ccc3c(c2)NC(=O)/C3=C\C2CCCN2)ccc1O (stereo unspecified)
